Sampled rows, rich in hits. Any-hit rate of the full collection: about 2.3%.
Tn7 DDE FP = inhibitors of Tn7 peptide binding to fibrin DD(E), primary screen, biochemical, fluorescence polarization, human fibrin, Tn7 probe; inhibition, % at 8.3 µM; actives 0.13% (n = 370,000); AID 720508, 2013; Fibrinogen beta chain (Homo sapiens), P02675; FP displacement of FITC-Tn7 peptide from fibrin DD(E); 0% = median of compound wells per plate;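 active means inhibition above the mean of compounds falling within the control limits plus 3 SD of them, cut at about 14% in these data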;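 further: 0% = plate median of compound wells and 100% = 10 µM Aha-Tn7 peptide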
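Assay system: Human clot-derived fibrin DD(E) complex | Buffer or medium: Tris/NaCl/CaCl2 buffer, pH 7.8 | Repeats: One replicate per compound | Benchmarks: Aha-Tn7 high control | Measure: % inhibition scaled between sample-field median and high-control FP | Schedule: 10 min plus 3 h, room temperature | Signal: Fluorescence polarization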
PLCg1 inh = PLC-gamma1 enzyme inhibitors, primary screen, biochemical, fluorescence, purified enzyme; 1-phosphatidylinositol 4,5-bisphosphate phosphodiesterase gamma-1 (Homo sapiens), P19174; fluorogenic substrate; inhibition, % at 12.2 µM; actives 0.84% (n = 370,000); AID 720700, 2013; in the data active means inhibition above about 9.5%
DDE Tn6 FP inh = inhibitors of Tn6 peptide binding to fibrin DD(E), primary screen, biochemical, fluorescence polarization, human fibrin, Tn6 probe | Fibrinogen beta chain (Homo sapiens), P02675 | Fibrin DD(E) TRITC-Tn6 fluorescence polarization displacement | inhibition, % at 8.3 µM | actives 0.21% (n = 370,000) | AID 720509, 2013;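 active means inhibition above a per-campaign cutoff: mean of compounds within control limits plus 3 SD, cut at about 15% in these data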;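 further: 0% = median of all compound wells on the plate and 100% = blocking peptide control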
PLC-beta3 inh = human PLC-beta3 inhibitors, primary screen, biochemical, fluorescence; 1-phosphatidylinositol 4,5-bisphosphate phosphodiesterase beta-3 (Homo sapiens), Q01970; Purified PLC-beta3, fluorogenic substrate; inhibition, % at 12.2 µM; actives 0.18% (n = 370,000); AID 720704, 2013;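 further: 0% = median of compound wells on plate and 100% = full blocker control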
ADAM17 inh = ADAM17 inhibitors, primary screen, biochemical, QFRET; actives 0.83% (n = 370,000); AID 720648, 2013; recombinant ADAM17, EDANS/DABCYL FRET peptide cleavage; Disintegrin and metalloproteinase domain-containing protein 17 (Homo sapiens), P78536; inhibition, % at 6.95 µM;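 active means inhibition above the mean of compounds lying between control limits plus 3 SD, set per campaign, cut at about 8.5% in these data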;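 further: 0% = DMSO-only wells as the low control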
Target sequence (P78536 215-824 limits assumed): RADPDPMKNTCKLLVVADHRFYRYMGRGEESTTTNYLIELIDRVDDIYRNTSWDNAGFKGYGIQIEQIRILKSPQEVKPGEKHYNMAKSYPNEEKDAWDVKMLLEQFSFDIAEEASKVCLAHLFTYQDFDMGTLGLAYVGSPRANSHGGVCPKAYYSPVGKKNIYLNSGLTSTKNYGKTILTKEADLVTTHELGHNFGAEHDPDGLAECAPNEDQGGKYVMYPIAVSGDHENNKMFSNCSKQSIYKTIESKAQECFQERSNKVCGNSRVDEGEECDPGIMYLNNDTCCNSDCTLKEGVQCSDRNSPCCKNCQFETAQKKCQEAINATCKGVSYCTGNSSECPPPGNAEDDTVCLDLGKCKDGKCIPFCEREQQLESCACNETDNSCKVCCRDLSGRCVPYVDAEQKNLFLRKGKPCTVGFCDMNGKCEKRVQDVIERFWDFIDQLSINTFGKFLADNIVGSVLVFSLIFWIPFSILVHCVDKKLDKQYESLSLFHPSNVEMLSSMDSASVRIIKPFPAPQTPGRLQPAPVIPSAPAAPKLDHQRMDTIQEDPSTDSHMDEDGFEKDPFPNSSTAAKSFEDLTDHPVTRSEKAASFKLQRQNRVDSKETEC
ADAM10 inh = human ADAM10 inhibitors, primary screen, biochemical, QFRET, HTS. recombinant ADAM10, EDANS/DABCYL FRET peptide cleavage, 3 h. inhibition, % at 7 µM. actives 0.62% (n = 370,000). AID 720582, 2013;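 active means inhibition above a per-campaign cutoff equal to the mean of compounds falling between control-based bounds plus 3 SD, cut at about 20% in these data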;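 further: 0% = DMSO wells while the 100% control is not disclosed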
PLCg1 ctr = PLC-gamma1 enzyme inhibitors, counter-screen for PLC-beta3 inhibitor project, biochemical, fluorescence; purified PLC-gamma1, fluorogenic substrate; actives 3.1% (n = 3,300); inhibition, % at 12.3 µM; shares compounds with PLCg1 inh; in the data active means inhibition above about 9.5%
PLCbeta3 conf = PLC-beta3 inhibitor confirmation, biochemical, fluorescence, purified enzyme | shares compounds with PLCg1 inh | fluorogenic substrate fluorescence | inhibition, % at 12.3 µM | actives 1% (n = 3,300) | AID 743261, 2014
* marks the source's active call; other numbers are inactive results; / = no result shown. Unless noted, no stated cut-off is given here; in the data, active means inhibition above about 11%; inactive means the rest.

SMILES | Tn7 DDE FP | PLCg1 inh | DDE Tn6 FP inh | PLC-beta3 inh | ADAM17 inh | ADAM10 inh | PLCg1 ctr | PLCbeta3 conf
Clc1ccc(C2CSc3c4ncnc-4ncn32)cc1 (centres undefined) | 10 | 11* | 3 | 3 | 4 | 6 | -8 | -1
CC(OC(=O)c1cccc(S(=O)(=O)N2CCCCC2)c1)C(=O)NCC1CCCCC1 (centres undefined) | -10 | 9.9* | -3 | 0 | 4 | -11 | 4 | 3
CCCC1CCc2c(sc(N)c2C(N)=O)C1 (centres undefined) | 9 | -44 | 3 | -47 | -6 | -2 | / | /
Cc1ccc(C(=O)Cn2c(C(=O)OCCO)cc3ccccc32)cc1 | 0 | 11* | 7 | -2 | 5 | 10 | -9 | -6
O=C(Nn1cnnc1)C1Cc2ccccc2CN1S(=O)(=O)c1ccc(F)cc1 (centres undefined) | -3 | 10* | 1 | 3 | -8 | -6 | -2 | -4
C[C@@H](CCCCC1(C)OCCO1)CCC(=O)N(c1ccccc1)c1ccccc1 | 7 | -3 | 3 | -3 | 0 | -6 | / | /
CCOC(=O)c1c(NC(=O)CSc2nnc(-c3c[nH]c4ccccc34)n2CCOC)sc2c1CCCCC2 | -2 | -1 | -6 | -5 | -1 | 5 | / | /
Cc1ccc(NC(=O)c2ccc3c(c2)OCCO3)cc1C | 5 | 4 | 2 | -4 | 1 | 5 | / | /
Cc1cc(C(=O)N/N=C/C=C/c2cccc([N+](=O)[O-])c2)n[nH]1 | 1 | 11* | -1 | 10 | 5 | 11 | 3 | 4
COc1cc(NC(=O)Cn2cnc3c(nc4n3CCCCC4)c2=O)cc(OC)c1OC | 0 | 5 | -3 | -4 | -3 | 10 | / | /
O=C(c1ccc([N+](=O)[O-])o1)N1CCN(c2nc3c(F)cc(F)cc3s2)CC1 | 10 | 15* | 1 | 1 | -1 | 2 | -2 | 1
COc1ccc(NC(=O)CSc2nnc(C)n2C2CC2)cc1S(=O)(=O)N1CCOCC1 | -9 | 9.8* | -8 | -1 | 5 | 6 | -5 | -1
Cc1noc(C(=O)Nc2cccnc2)c1Cl | 4 | 12* | -1 | 4 | 1 | 9 | -6 | -4
NC(Cc1ccc(C(F)(F)F)cc1)c1csc(NC(=O)NCCc2ccccc2)n1 (centres undefined) | 5 | 12* | -8 | -3 | -2 | 8 | -7 | 1
O=C1OC[C@H]2CCCC[C@@H](CO)ON12 | -9 | 9.6* | -2 | 2 | 4 | 5 | 0 | 0
COc1cccc(CN[C@@H]2CC[C@@]34CCCN3C(=O)CCC[C@H]4C2)c1 | 4 | -1 | -3 | 1 | -8 | -9 | / | /
COc1cc(OC)c(OC)cc1/C=C/c1cc(C(=O)O)c2ccccc2n1 | -8 | -35 | 10 | -53 | -4 | -5 | / | /
CC12CCC(C(=O)NNc3ccccc3)(OC1=O)C2(C)C (centres undefined) | 7 | 0 | 2 | -9 | -5 | -9 | / | /
O=C(Nc1ccc2ccccc2c1)NC1CCCCN(Cc2ccc(Cl)cc2)C1=O (centres undefined) | 1 | 3 | 2 | 3 | 2 | 3 | / | /
O=C(c1cn(-c2ccccc2)nc1-c1ccccc1)N1CCOCC1 | -5 | 2 | 4 | 2 | -4 | -3 | / | /
O=C(Nc1ccccc1)c1ccc(S(=O)(=O)NCc2cccnc2)cc1 | -2 | 10* | 6 | -93 | 5 | 1 | -1 | 2
Cc1nn(-c2ccc(Cl)cc2Cl)c(=O)c2ccccc12 | 5 | 3 | 6 | 1 | 0 | 8 | / | /
CCCCCCNC(=O)C1CSCCS(=O)(=O)N1Cc1ccc(F)cc1 (centres undefined) | 0 | 2 | 1 | 5 | 6 | 4 | / | /
CCOC(=O)N1CCN(C(=O)/C(=C\c2cccs2)NC(=O)c2cccs2)CC1 | -2 | 10* | -3 | 1 | 3 | 10 | 6 | 8
C[C@H]1[C@@H](OC(=O)Nc2cc(Cl)ccc2Cl)CC[C@@]23CCCN2C(=O)CCC[C@@H]13 | -11 | 2 | 2 | 3 | 2 | 12 | / | /
SMILES | Tn7 DDE FP | PLCg1 inh | DDE Tn6 FP inh | PLC-beta3 inh | ADAM17 inh | ADAM10 inh | PLCg1 ctr | PLCbeta3 conf
Cc1cccc(OC(C)C(=O)N(Cc2cccs2)C2CCS(=O)(=O)C2)c1C (centres undefined) | 0 | 13* | -5 | 3 | 2 | 18 | -4 | 2
O=C(c1cccs1)C1CCN(c2ncnc3sccc23)CC1 | 0 | 0 | -6 | 1 | 1 | 4 | / | /
O=C(O)/C=C/C(=O)NCCc1ccc(Cl)cc1 | 1 | -1 | 1 | -10 | -3 | -1 | / | /
[O-]C1=N/[N+](=C/c2ccccc2Cl)CC1 | -3 | 11* | -7 | 7 | 8 | 5 | -6 | -2
Cc1ccc(NC(=O)c2cc3cc(OC(F)(F)F)ccc3[nH]2)cc1 | 8 | -22 | 0 | -34 | -21 | -36 | / | /
C=CCn1c(SCc2cccc(OC)c2)nnc1-c1ccncc1 | 2 | 12* | 0 | 0 | -1 | 8 | 0 | -3
CC(C)COP(=O)(CNC(=O)CN1C(=O)c2ccccc2S1(=O)=O)OCC(C)C | -3 | 9.8* | 4 | 1 | 7 | 6 | -9 | -3
NS(=O)(=O)c1ccc(N/N=C/c2ccc(O)c(O)c2O)c([N+](=O)[O-])c1 | 1 | 12* | -9 | 2 | 1 | 9 | 5 | 3
Cc1ccc(-c2csc(N(CC3CCCO3)C(=O)c3ccco3)n2)cc1 (centres undefined) | -4 | 11* | -9 | 4 | 3 | -9 | -12 | -6
Cc1ccc(C(C)C)cc1S(=O)(=O)NCc1cccnc1 | -4 | 9.9* | -6 | 3 | 2 | 9 | -6 | -4
O=C(COc1ccccc1)N1CCN(c2ccc([N+](=O)[O-])c(N3CCCCC3)c2)CC1 | -3 | 12* | -1 | 3 | 7 | 13 | 0 | 3
